Legend:
[1] = % distribution in octanol versus pH7.4 buffer; format: physicochemical; details: pH 7.4
Felis catus = species on record: Felis catus; assay: In vitro concentration required for 50% inhibition of swelling of cat cerebrocortical slices; format: functional; details: read-out: I50
In short: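 Cat cortical slices were weighed and incubated 60 min at 22 °C in 27 mM K+ medium, with HCO3- added for the last 40 min and inhibitor present throughout. Swelling = (final − initial wet weight)/initial wet weight × 100. The HCO3−-dependent increment was taken as the target. I50 is the molarity giving 50% inhibition, read from the concentration–response curve.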

[2] = Dissociation constant (pKa) (determined in 30% EtOH); format: physicochemical

| Structure (SMILES) | Distribution [1] [%] | IC50 (Felis catus; Felis catus) [nM] | pKa [2] | IC50 (Felis catus) [nM] |
| --- | --- | --- | --- | --- |
| CCC12CCC(=O)C=C1c1c(cc(OCC(=O)OCCN3CCOCC3)c(Cl)c1Cl)C2 (configuration not stated) | 98.6 | > 10 | 5.08 |  |
| CCCC12CCC(=O)C=C1c1c(cc(OCC(=O)NCCN(C)C)c(Cl)c1Cl)C2 (configuration not stated) | 99.7 | > 1000 | 7.7 |  |
| CCCC12CC(=O)C=C1c1c(cc(OCC(=O)O)c(Cl)c1Cl)C2 (configuration not stated) | 88 | 100 | 3.84 |  |
| CCC12CCC(=O)C=C1c1c(cc(OCc3nn[nH]n3)c(Cl)c1Cl)C2 (configuration not stated) | 95 | > 100 | 3.72 |  |
| CCCC12CCC(=O)C=C1c1c(cc(OCC(=O)NN(C)C)c(Cl)c1Cl)C2 (configuration not stated) | 99.7 | > 100 | 3.9 |  |
| CC(C)C12CCC(=O)C=C1c1c(cc(OCC(=O)O)c(Cl)c1Cl)C2 (configuration not stated) | 89 | > 100 | 3.83 |  |
| C=CC12CCC(=O)C=C1c1c(cc(OCC(=O)O)c(Cl)c1Cl)C2 (configuration not stated) | 70 | > 10 | 3.5 |  |
| CCC12CCC(=O)C=C1c1c(cc(OCC(=O)OCc3cccnc3)c(Cl)c1Cl)C2 (configuration not stated) | > 99.9 | 0.1 | 3.32 |  |
| CCCC12CCC(=O)C=C1c1c(cc(OCC(=O)O)c(C)c1C)C2 (configuration not stated) | 49 | 100 | 4.3 |  |
| CCC12C=CC(=O)C=C1c1c(cc(OCC(=O)O)c(Cl)c1Cl)C2 (configuration not stated) | 79 | > 10 | 3.7 |  |
| CCCC12CCC(=O)C=C1c1ccc(OCC(=O)O)cc1C2 (configuration not stated) | 49 | 50 | 4.05 |  |
| CCCC12CCC(=O)C=C1c1c(cc(OCCCC(=O)O)c(Cl)c1Cl)C2 (configuration not stated) | 99.8 | 3 | 3.7 |  |
| CCCC12CCC(=O)C(C)=C1c1c(cc(OCC(=O)O)c(Cl)c1Cl)C2 (configuration not stated) | 98 | > 100 | 3.5 |  |
| CCCCC12CCC(=O)C=C1c1c(cc(OCC(=O)O)c(Cl)c1Cl)C2 (configuration not stated) | 98 | > 10 | 3.5 |  |
| O=C(O)COc1cc2c(c(Cl)c1Cl)C1=CC(=O)CCC1(C1CCCC1)C2 (configuration not stated) | 97 | 1 | 3.83 |  |
| CCCC12CCC(=O)C=C1c1c(cc(OCC(=O)OC)c(Cl)c1Cl)C2 (configuration not stated) | > 99.9 | 0.002 |  |  |
| CCC12CCC(=O)C=C1c1c(cc(OCCCC(=O)O)c(Cl)c1Cl)C2 (configuration not stated) | 99.2 | > 10000 | 3.7 |  |
| CCCC12CCC(=O)C=C1c1c(cc(SCC(=O)O)c(Cl)c1Cl)C2 (configuration not stated) | 99 | > 1000 | 4.7 |  |
| CC12CCC(=O)C=C1c1c(cc(OCC(=O)O)c(Cl)c1Cl)C2 (configuration not stated) | 62 | 10 | 3.75 |  |
| CCCC12CCC(C(C)=O)=C1c1c(cc(OCC(=O)O)c(Cl)c1Cl)C2 (configuration not stated) | 95 | 100 | 4.1 |  |
| CCC12CCC(=O)C=C1c1c(cc(OCC(=O)O)c(Cl)c1Cl)C2 (single isomer, unassigned; (+)) |  |  |  | 10 |
| CCCC12CCC(=O)C=C1c1c(cc(O)c(Cl)c1Cl)C2 (single isomer, unassigned; (+)) | 11 | > 10000 | 6.18 |  |
| CCCC12CCC(=O)C=C1c1c(cc(OCC(=O)OC(CC)(CC)C(=O)O)c(Cl)c1Cl)C2 (single isomer, unassigned; (+)) | > 99.9 | 0.04 | 3.4 |  |
| CCCC12CCC(=O)C=C1c1c(cc(OCC(=O)OC(C)(C)C(=O)O)c(Cl)c1Cl)C2 (single isomer, unassigned; (+)) | 98 | 0.004 | 3.8 |  |
| CCCC12CCC(=O)C=C1c1c(cc(OCC(=O)O)c(Cl)c1Cl)C2 (single isomer, unassigned; (-)) |  |  |  | 10000 |
| CCCC12CCC(=O)C=C1c1c(cc(OCC(=O)O)c(Cl)c1Cl)C2 (stereo in doubt; 5c) | 93 |  | 3.6 | 0.04 |
| CCC12CCC(=O)C=C1c1c(cc(OCC(=O)OC(C)(C)C(=O)O)c(Cl)c1Cl)C2 (stereo in doubt; 16b-9) | 95 | 1 | 3.8 |  |
| CCC12CCC(=O)C=C1c1c(cc(OCC(=O)OC(C)(C)C(=O)O)c(Cl)c1Cl)C2 (stereo in doubt; (+)-16b-9) | 96 |  |  | 0.5 |

More lines, now with the values ahead:

| Distribution [1] [%] | IC50 (Felis catus; Felis catus) [nM] | pKa [2] | IC50 (Felis catus) [nM] | Structure (SMILES) |
| --- | --- | --- | --- | --- |
| > 99.9 | 1 |  |  | CCC12CCC(=O)C=C1c1c(cc(OCC(=O)OCC(C)=O)c(Cl)c1Cl)C2 (configuration not stated) |
| 99.9 | > 10 |  |  | CCC12CCC(=O)C=C1c1c(cc(OCC(=O)OCC3COC(C)(C)O3)c(Cl)c1Cl)C2 (configuration not stated) |
| 99.7 | 1000 |  |  | CCC12CCC(=O)C=C1c1c(cc(OCC(=O)OCC3CCC(CO)O3)c(Cl)c1Cl)C2 (configuration not stated) |
| 99.3 | 0.7 |  |  | CCC12CCC(=O)C=C1c1c(cc(OCC(=O)OCCCO)c(Cl)c1Cl)C2 (configuration not stated) |
| 99.5 | 20 |  |  | CCC12CCC(=O)C=C1c1c(cc(OCC(=O)OC)c(Cl)c1Cl)C2 (configuration not stated) |
| > 99.9 |  |  | 0.1 | CCOC(=O)COc1cc2c(c(Cl)c1Cl)C1=CC(=O)CCC1(CC)C2 (single isomer, unassigned; (+)) |
|  |  |  | > 10000 | CCOC(=O)COc1cc2c(c(Cl)c1Cl)C1=CC(=O)CCC1(CC)C2 (single isomer, unassigned; (-)) |
|  |  |  | 30 | CCC12CCC(=O)C=C1c1c(cc(OCC(=O)O)c(Cl)c1Cl)C2 (stereo in doubt; 5b) |
| > 99.8 |  |  | 0.2 | CCOC(=O)COc1cc2c(c(Cl)c1Cl)C1=CC(=O)CCC1(CC)C2 (stereo in doubt; 16b-1) |
| 91 | 6 | 3.8 |  | CCC12CCC(=O)C=C1c1c(cc(OCC(=O)OCC(=O)O)c(Cl)c1Cl)C2 (stereo in doubt; 16b-8) |
| 83 |  |  | 3 | CCC12CCC(=O)C=C1c1c(cc(OCC(=O)OCC(=O)O)c(Cl)c1Cl)C2 (stereo in doubt; (+)-16b-8) |
| 81 |  | 3.6 | 30000 | CCC12CCC(=O)C=C1c1c(cc(OCC(=O)O)c(Cl)c1Cl)C2 (stereo in doubt; (-)-5b) |

Source: ChEMBL document CHEMBL1123488, “Agents for the treatment of brain edema. 2. [(2,3,9,9a-Tetrahydro-3-oxo-9a-substituted-1H-fluoren-7-yl)oxy]+ ++alkanoi c acids and some of their analogues” (J Med Chem, 1986)
